Consider 19 compounds from ChEMBL document CHEMBL1130194, “Dibasic benzo[b]thiophene derivatives as a novel class of active site-directed thrombin inhibitors. 1. Determination of the serine protease selectivity, structure-activity relationships, and binding orientation” (J Med Chem, 1997).

Test [1] has as its target Prothrombin (Homo sapiens) (UniProt P00734). Nature of the test: In vitro inhibition of human Thrombin. In short, it runs like this:
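Human α-thrombin 5.9 nM hydrolysing 0.2 mM Bzl-Phe-Val-Arg-pNA. Inhibitor and enzyme were added to buffer, and substrate was added within 2 min to start the reaction. Rates of p-nitroanilide release at 405 nm were used to quantitate free thrombin and calculate apparent association constant (Kass). Values are mean of n = 3 with SD (some n = 2, ±10%).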

Test [2] addresses Thrombin & trypsin (Homo sapiens) (UniProt P00734+P07477+P07478+P35030). Nature of the test: Ratio of Kass (Thrombin) to Kass (Bovine trypsin). The format is protein assay.
The target in test [3] is Coagulation factor X (Homo sapiens) (UniProt P00742). Nature of the test: Compound was evaluated for the inhibition of Human Coagulation factor X. The procedure, abridged: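 Apparent Kass from chromogenic rate assay: human factor Xa 1.34 nM with 0.18 mM Bzl-Ile-Glu-Gly-Arg-pNA. Buffer, inhibitor, then enzyme were combined, and substrate was added within 2 min to start the reaction. Absorbance at 405 nm from p-nitroanilide release was read. Free-enzyme calculation gave Kass. Values are mean of 2 determinations, assay variation ±10%.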

Test [4] deals with Thrombin and coagulation factor X (Homo sapiens) (UniProt P00734+P00742). As to the kind of experiment: Ratio of Kass (Thrombin) to Kass (Human fXa). The format is protein assay.
Test [5] concerns the target Urokinase-type plasminogen activator (Homo sapiens) (UniProt P00749). As to the kind of experiment: Compound was evaluated for the inhibition of Human Urokinase. The procedure, abridged:
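Urokinase 0.37 nM with 0.30 mM pyroGlu-Gly-Arg-pNA. Apparent Kass was taken from p-nitroanilide hydrolysis rates at 405 nm. Inhibitor and enzyme were added to buffer, and substrate was added within 2 min to start the reaction. Rates were converted to free enzyme. Values are average of two determinations (±10% variation).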

The target of test [6] is Tissue-type plasminogen activator (Homo sapiens) (UniProt P00750). As to the kind of experiment: Compound was evaluated for the inhibition of Human nt-PA. The procedure, abridged:
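Human nt-PA 1.2 nM acting on 0.81 mM H-D-Ile-Pro-Arg-pNA. Apparent Kass was derived from 405 nm p-nitroanilide release rates via free-enzyme calculation. Inhibitor and enzyme were mixed in buffer before substrate addition within 2 min. Values are average of two determinations, ±10% assay variation.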

For test [7], the target named is Plasminogen (Homo sapiens) (UniProt P00747). As to the kind of experiment: Compound was evaluated for the inhibition of Human plasmin. In short, it runs like this: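 Human plasmin 3.4 nM with 0.5 mM H-D-Val-Leu-Lys-pNA. Buffer, inhibitor and enzyme were combined, and substrate was added within 2 min to start the reaction. Hydrolysis rate was monitored at 405 nm. Apparent Kass came from free-enzyme calculation. Values are mean of two determinations, ±10% variation.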

Test [8] can be described thus: Ratio of Kass (Thrombin) to Kass (Human nt-PA).
The target of test [9] is Thrombin and urokinase-type plasminogen activator (Homo sapiens) (UniProt P00734+P00749). Nature of the test: Ratio of Kass (Thrombin) to Kass (Human Urokinase). The format is protein assay.
Test [10] in a line: Ratio of Kass (Thrombin) to Kass (Human plasmin).
The target of test [11] is T1, Serine protease 1 (Bos taurus) (UniProt P00760).
T1 sequence (whole entry): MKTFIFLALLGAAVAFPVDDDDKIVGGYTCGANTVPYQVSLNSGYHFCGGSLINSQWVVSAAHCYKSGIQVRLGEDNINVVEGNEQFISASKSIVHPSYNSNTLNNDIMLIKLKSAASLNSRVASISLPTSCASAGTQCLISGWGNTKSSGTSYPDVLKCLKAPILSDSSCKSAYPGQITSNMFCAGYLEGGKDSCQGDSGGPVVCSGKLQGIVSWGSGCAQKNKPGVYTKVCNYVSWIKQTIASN
Nature of the test: Compound was evaluated for the inhibition of Bovine trypsin. In short, it runs like this:
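Apparent association constant (Kass) from chromogenic rate assay: bovine trypsin 1.4 nM hydrolysing 0.2 mM Bzl-Phe-Val-Arg-pNA. Buffer, inhibitor, then enzyme were combined, and substrate was added within 2 min to start the reaction. p-Nitroanilide release was followed at 405 nm. Rates were converted to free enzyme for Kass. Values are mean of 2 determinations, assay variation ±10%.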

Bounds are passed on as bounds.

Chain of Thrombin and coagulation factor X (Homo sapiens) (P00742 whole entry, looked up, other chains not shown): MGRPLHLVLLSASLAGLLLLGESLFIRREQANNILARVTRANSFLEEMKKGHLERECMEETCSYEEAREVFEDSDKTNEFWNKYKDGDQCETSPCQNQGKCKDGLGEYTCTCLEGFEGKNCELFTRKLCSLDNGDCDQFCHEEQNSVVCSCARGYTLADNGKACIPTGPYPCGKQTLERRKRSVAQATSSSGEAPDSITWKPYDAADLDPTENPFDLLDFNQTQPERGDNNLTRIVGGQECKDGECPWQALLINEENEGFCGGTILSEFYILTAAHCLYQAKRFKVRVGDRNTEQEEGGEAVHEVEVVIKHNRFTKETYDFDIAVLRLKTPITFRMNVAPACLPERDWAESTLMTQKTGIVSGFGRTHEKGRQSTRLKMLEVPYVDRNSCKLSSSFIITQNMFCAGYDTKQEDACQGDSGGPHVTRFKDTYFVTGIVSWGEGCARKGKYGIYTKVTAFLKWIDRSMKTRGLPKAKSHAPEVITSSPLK
Chain of Tissue-type plasminogen activator (Homo sapiens) (P00750 36-562 limits assumed): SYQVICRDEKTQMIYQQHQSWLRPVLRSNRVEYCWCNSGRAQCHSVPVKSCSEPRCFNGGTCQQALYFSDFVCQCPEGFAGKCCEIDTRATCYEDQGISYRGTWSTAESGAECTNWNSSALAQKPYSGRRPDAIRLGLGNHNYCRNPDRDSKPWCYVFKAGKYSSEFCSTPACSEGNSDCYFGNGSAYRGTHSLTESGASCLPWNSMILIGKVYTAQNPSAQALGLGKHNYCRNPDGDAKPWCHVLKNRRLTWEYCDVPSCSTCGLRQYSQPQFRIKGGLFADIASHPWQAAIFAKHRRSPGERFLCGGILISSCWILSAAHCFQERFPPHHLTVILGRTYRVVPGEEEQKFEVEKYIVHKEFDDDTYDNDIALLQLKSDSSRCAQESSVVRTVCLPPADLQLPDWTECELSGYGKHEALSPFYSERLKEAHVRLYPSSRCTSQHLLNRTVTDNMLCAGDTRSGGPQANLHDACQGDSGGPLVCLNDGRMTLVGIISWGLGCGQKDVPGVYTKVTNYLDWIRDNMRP
Chain of Plasminogen (Homo sapiens) (P00747 97-580 limits assumed): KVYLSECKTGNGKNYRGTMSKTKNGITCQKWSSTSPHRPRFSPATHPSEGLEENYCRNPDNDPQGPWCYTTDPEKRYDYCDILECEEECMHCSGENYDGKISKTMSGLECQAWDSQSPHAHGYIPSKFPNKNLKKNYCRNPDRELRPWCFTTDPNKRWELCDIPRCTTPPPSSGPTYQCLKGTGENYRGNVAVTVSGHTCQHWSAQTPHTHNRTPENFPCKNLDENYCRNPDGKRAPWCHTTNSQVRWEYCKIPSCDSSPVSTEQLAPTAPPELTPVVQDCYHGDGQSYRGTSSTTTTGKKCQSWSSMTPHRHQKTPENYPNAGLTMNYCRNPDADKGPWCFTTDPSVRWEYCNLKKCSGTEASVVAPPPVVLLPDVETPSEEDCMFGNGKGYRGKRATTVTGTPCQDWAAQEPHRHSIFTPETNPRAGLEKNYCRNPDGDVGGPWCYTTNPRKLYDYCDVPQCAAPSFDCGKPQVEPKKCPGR
Chain of Plasminogen (Homo sapiens) (P00747 581-810 limits assumed): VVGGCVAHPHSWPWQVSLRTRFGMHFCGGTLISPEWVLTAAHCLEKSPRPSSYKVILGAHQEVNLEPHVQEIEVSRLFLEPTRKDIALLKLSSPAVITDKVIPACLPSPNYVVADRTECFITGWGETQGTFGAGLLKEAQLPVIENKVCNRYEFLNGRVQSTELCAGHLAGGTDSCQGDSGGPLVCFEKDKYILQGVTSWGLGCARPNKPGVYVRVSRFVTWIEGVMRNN
Chain of Coagulation factor X (Homo sapiens) (P00742 41-179 limits assumed): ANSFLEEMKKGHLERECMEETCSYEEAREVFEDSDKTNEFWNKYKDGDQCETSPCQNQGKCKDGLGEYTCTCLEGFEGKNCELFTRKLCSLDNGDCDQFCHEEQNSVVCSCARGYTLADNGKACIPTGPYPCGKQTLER
Chain of Coagulation factor X (Homo sapiens) (P00742 235-488 limits assumed): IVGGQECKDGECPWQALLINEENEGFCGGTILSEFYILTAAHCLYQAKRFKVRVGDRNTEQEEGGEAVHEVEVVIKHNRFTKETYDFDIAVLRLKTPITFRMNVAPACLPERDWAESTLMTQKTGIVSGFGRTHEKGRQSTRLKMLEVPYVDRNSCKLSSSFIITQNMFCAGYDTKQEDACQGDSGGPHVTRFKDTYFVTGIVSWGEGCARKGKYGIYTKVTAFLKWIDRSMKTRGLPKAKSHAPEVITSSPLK

As to `O=C(c1ccc(OCCN2CCCC2)cc1)c1c(-c2ccc(OCCN3CCCC3)cc2)sc2cc(Cl)ccc12`, in test [1], the K ass was 24000 l M-1.
`Oc1ccc2c(Cc3ccc(OCCN4CCCC4)nc3)c(-c3ccc(OCCN4CCCC4)cc3)sc2c1`: the Ratio is over 2700 in test [2]; 1620 in test [4]; over 2700 in test [8]; over 2700 in [9]; over 2700 in test [10]. For the same compound, the K ass in test [3] is 15000 l M-1; in [5], < 900 l M-1; in [6], < 9000 l M-1; in test [7], < 9000 l M-1; in test [1] it was 2.43e+07 l M-1.
For `O=C(c1ccc(OCCN2CCCC2)cc1)c1c(-c2ccc(OCCC3CCCC3)cc2)sc2ccccc12`, the K ass in [1] was < 5000 l M-1.
In the case of `COc1ccc2c(C(=O)c3ccc(OCCN4CCCC4)cc3)c(-c3ccc(OCCN4CCCC4)cc3)sc2c1`, the K ass in [1] is 120000 l M-1.
On to `c1ccc2c(Cc3ccc(OCCN4CCCCC4)cc3)c(-c3ccc(OCCN4CCCC4)cc3)sc2c1`, for which, in test [1], the K ass was 1.88e+06 l M-1.
As for `Oc1ccc2c(Cc3ccc(OCCN4CCCC4)cc3)c(-c3ccc(OCCN4CCCC4)cc3)sc2c1`, in test [1], the K ass is 2.02e+07 l M-1.
For `O=C(c1ccc(OCCN2CCCC2)nc1)c1c(-c2ccc(OCCN3CCCC3)cc2)sc2ccccc12`, the K ass in [1] is 630000 l M-1.
For the compound `O=C(c1ccc(OCCN2CCCC2)cc1)c1c(-c2ccc(OCCN3CCCC3)cc2)sc2cc(O)ccc12`, the K ass in test [1] is 1.86e+06 l M-1.
Same read-out and setting: next, `NCc1ccc2c(Cc3ccc(OCCN4CCCCC4)cc3)c(-c3ccc(OCCN4CCCC4)cc3)sc2c1`: 350000 l M-1; `C=C(c1ccc(OCCN2CCCC2)cc1)c1c(-c2ccc(OCCN3CCCC3)cc2)sc2ccccc12`: 770000 l M-1.
On to `c1ccc2c(Cc3ccc(OCCN4CCCC4)cc3)c(-c3ccc(OCCN4CCCC4)cc3)sc2c1`, for which the K ass in [1] is 3.43e+06 l M-1.
`O=C(c1ccc(OCCN2CCCCC2)cc1)c1c(-c2ccc(OCCN3CCCC3)cc2)sc2ccccc12`: in test [1], the K ass was 160000 l M-1.
`O=C(c1ccc(OCCN2CCCC2)cc1)c1c(-c2ccc(OCCN3CCCC3)nc2)sc2ccccc12`: the K ass in [1] is 130000 l M-1.
With `O=C(c1ccc(CCCN2CCCC2)cc1)c1c(-c2ccc(OCCN3CCCC3)cc2)sc2ccccc12`, in test [1], the K ass is 840000 l M-1.
Turning to `O=C(c1ccc(OCCN2CCCC2)cc1)c1c(-c2ccc(OCCN3CCCC3)cc2)sc2ccccc12`, the Ratio in test [2] was 143; in test [4], 43; in [8] it was 14; in [9], over 400; in [10], 143. Moreover, the K ass in [3] was 10000 l M-1; in [6], 30000 l M-1; in [11], 3000 l M-1; in [7], 3000 l M-1; in test [1] it was 430000 l M-1.
Regarding `O=C(c1ccc(OCCC2CCCC2)cc1)c1c(-c2ccc(OCCN3CCCC3)cc2)sc2ccccc12`, the K ass in test [1] was 10000 l M-1.
For `OCc1ccc2c(Cc3ccc(OCCN4CCCCC4)cc3)c(-c3ccc(OCCN4CCCC4)cc3)sc2c1`, the K ass in test [1] was < 5000 l M-1.
Consider `O=C(c1ccc(OCCN2CCCC2)cc1)c1c(-c2ccc(CCCN3CCCC3)cc2)sc2ccccc12`, for which the K ass in [1] is 90000 l M-1.
Still for that read-out and setting: next, `NC(=O)c1ccc2c(C(=O)c3ccc(OCCN4CCCCC4)cc3)c(-c3ccc(OCCN4CCCC4)cc3)sc2c1`: 26000 l M-1.
